# Screens from PubChem.
# Hits are enriched below; roughly 1.4% of the tested compounds scored in any of these assays.
# TbMetRS inhib = Trypanosoma brucei MetRS inhibition; 360,000 compounds, 0.4% hits; AID 624268; inhibition, % at 11.9 µM; purified T. brucei MetRS, ATP depletion, Kinase-Glo luminescence;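 active = inhibition above a per-plate cutoff of the control wells' mean inhibition plus 3 SD, cut at about 5.5% in these data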
#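 Material: parasite MetRS enzyme / Replication: singlicate, one well per compound / Signal: luminescence of leftover ATP / Schedule: 2 h aminoacylation at 25 °C after 15 min preincubation / Medium: HEPES-MgCl2-KCl buffer plus DTT, spermine, BSA, pyrophosphatase / Doses: 11.9 µM single point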
# Rin1 Abl inh = inhibitors of human Rin1-Abl protein interaction; AID 588664; TR-FRET Rin1/Abl binding, biochemical; P00519+Q13671; inhibition, % at 7.35 µM; 360,000 compounds, 0.4% hits; in the data active = inhibition above about 5%, passing the limit was not always enough
# ATG4B inhibitor = inhibitors of human ATG4B cysteine protease; inhibition, % at 8.33 µM; Q9Y4P1; AID 504462; ATG4B cleavage of LC3-PLA2, NBD-HPC fluorescence, 1 h; 340,000 compounds, 0.51% hits; in the data active = inhibition above about 40%
# UCH37 DUB inh = human UCH37 deubiquitinating enzyme inhibition; Q9Y5K5; purified proteasome/UCH37, Ub-AMC cleavage fluorescence; inhibition, % (concentration not given with the values); 330,000 compounds, 0.33% hits; AID 588478;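 active = mean inhibition over replicate wells above about 20%, limit read from the data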
# Target sequence (Q9Y5K5 whole entry, looked up): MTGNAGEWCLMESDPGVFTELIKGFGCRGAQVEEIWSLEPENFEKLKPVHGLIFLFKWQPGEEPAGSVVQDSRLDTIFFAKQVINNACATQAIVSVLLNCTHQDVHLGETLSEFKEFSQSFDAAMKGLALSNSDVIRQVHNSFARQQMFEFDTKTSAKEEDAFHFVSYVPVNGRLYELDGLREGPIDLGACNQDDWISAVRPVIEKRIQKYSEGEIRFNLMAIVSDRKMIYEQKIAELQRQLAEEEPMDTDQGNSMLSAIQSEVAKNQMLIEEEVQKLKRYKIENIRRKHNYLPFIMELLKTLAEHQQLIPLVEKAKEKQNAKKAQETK
#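 assay system = human UCH37 enzyme supplied as purified proteasome complex | amount = proteasome at 0.15 nM in the dispensed enzyme solution | schedule = 30 min compound-proteasome preincubation then 25 min substrate reaction, room temperature | measured by = fluorescence, ex 355 nm, em 460 nm | benchmarks = no-proteasome wells (full inhibition) and compound-free wells (no inhibition)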
# Hits are given with their value; - = inactive; . = no result given.
SMILES,TbMetRS inhib,Rin1 Abl inh,ATG4B inhibitor,UCH37 DUB inh
CC(C)S(=O)(=O)C1=NSC2=NC(=O)/C(=C\c3ccc(-c4cccc(C(=O)O)c4)o3)C(=N)N21,-,-,-,22
CC(Oc1cc2oc(=O)c3c(c2cc1Cl)CCCC3)C(=O)NCc1ccccn1 (stereo not given),-,-,-,-
Cc1[nH][nH]c(=O)c1C(c1ccc(-c2ccc(C(=O)O)cc2)o1)c1c(C)[nH][nH]c1=O,-,-,-,23
CN(C)c1ccc(C(CNC(=O)c2ccccc2F)c2c[nH]c3ccccc23)cc1 (stereo not given),-,-,-,26
COc1cccc(N2C(=O)CN(Cc3cc(OC)c(OC)c(OC)c3)C2=S)c1,-,-,-,-
Cc1[nH][nH]c(=O)c1C(c1ccc(-c2ccc(F)cc2)o1)c1c(C)[nH][nH]c1=O,-,-,-,22
COc1cc(C=NNC(=O)CSc2ccccn2)ccc1OC(C)C,.,.,.,-
C#CCOCCOCCOCCNc1nc(N2CCOCC2)nc(N2CCN(C(=O)[C@H](Cc3cc4ccccc4[nH]3)n3cc([C@@H](N)Cc4ccc(O)cc4)nn3)CC2)n1,-,-,-,23
COc1ccc(S(=O)(=O)N2CCC(C(=O)NCCC3=CCCCC3)CC2)cc1C,-,-,-,22
COc1cc(C=NNc2nc3ccccc3s2)cc([N+](=O)[O-])c1O,.,.,.,22
CCN(CC)CCCN1C(=O)CSC1c1ccc2c(c1)OCO2 (stereo not given),-,-,-,-
Cc1cc2ccccc2n1CCNC(=O)c1ccc(S(=O)(=O)N2CCCCC2)cc1,-,-,-,-
CC(=O)N1C(=O)C2(C(C#N)=C(N)Oc3cc(C)oc(=O)c32)c2ccccc21 (stereo not given),-,-,-,-
COc1cc(C(=O)C(=O)c2ccc(O)c(OC)c2)ccc1O,-,-,-,21
CC(=O)N1c2ccc(Cl)cc2C2C=CCC2C1c1cccc2ccccc12 (stereo not given),-,-,-,48
C#Cc1ccc([C@@H]2C=C(C(=O)N3CCOCC3)O[C@H](OCC)[C@H]2CCCO)cc1,-,-,-,27
Cc1ccc2cc(C3C(C#N)=C(N)Oc4c3ccc3cccnc43)c(=O)[nH]c2c1 (stereo not given),-,-,-,-
Cc1ccccc1OC(C)C(=O)NC1CCCC1 (stereo not given),-,-,-,28
CCOC(=O)N1CCC(n2c(SCC(=O)NCCC3=CCCCC3)nc3ccccc3c2=O)CC1,-,-,-,24
Cc1cccc(C)c1NC(=O)CN(C)CC(=O)Nc1ccccc1Oc1ccccc1,-,-,-,28
O=C1C(Cl)=C(N2CCC(C(=O)O)CC2)C(=O)c2ccccc21,-,-,-,78
C#CCOCCOCCOCCNc1nc(N2CCN(C(=O)C(Cc3ccc(O)cc3)n3cc(C(N)CC(C)C)nn3)CC2)nc(N2CCN(C(=O)C(Cc3cc4ccccc4[nH]3)n3cc(C(N)Cc4ccc(O)cc4)nn3)CC2)n1 (stereo not given),.,.,.,-
CCOc1cc2c(cc1OC)C(NC(=O)C(F)(F)F)CC2=O (stereo not given),-,-,-,-
COc1ccc(CNC(=O)CN(C2CCCCC2)S(C)(=O)=O)cc1,-,-,-,-
CC(NS(=O)(=O)c1ccc(Br)cc1)c1ccccc1 (stereo not given),-,-,-,.
SMILES,TbMetRS inhib,Rin1 Abl inh,ATG4B inhibitor,UCH37 DUB inh
COc1ccc(-c2cn3c(C)c(C(=O)N4CCc5ccccc5C4)sc3n2)cc1,-,-,-,-
O=C(C1=C[C@H](c2csc3ccccc23)C[C@H](OCCCCO)O1)N1CCN(Cc2ccc3c(c2)OCO3)CC1,-,-,-,-
CN(c1ccccc1)S(=O)(=O)c1cccc(C(=O)NCCc2ccc(O)c(O)c2)c1,-,-,-,-
COc1ccc(N2CC(C(=O)Nc3nnc(SCC(=O)NC(C)(C)C)s3)CC2=O)cc1 (stereo not given),-,-,-,-
COc1ccc(C(=O)Nc2cccc(C(=O)O)c2)cc1S(=O)(=O)N1CCCC1,-,-,-,-
COC(CN(C(=O)CCl)C(C(=O)NC1CCCCC1)c1ccc(Cl)cc1)OC (stereo not given),-,-,-,-
CCc1ccc2[nH]c(=O)c(C3C(C#N)=C(N)Oc4c3ccc3cccnc43)cc2c1 (stereo not given),-,10,-,-
CN(C)C(=S)Nn1c(-c2ccccc2)nc2ccccc2c1=O,-,-,-,25
COC(=O)NN=Cc1cc(N=Nc2ccccc2Cl)ccc1O,.,.,.,-
O=C(O)c1ccc(Nc2ccc([N+](=O)[O-])c3nonc23)cc1,-,-,-,24
CC(C)C[C@H](NC(=O)c1[nH]cnc1C(=O)Nc1ccccc1)C(=O)OC(C)(C)C,-,-,-,28
NC(=O)C1CCN(C2=C(NS(=O)(=O)c3ccccc3)C(=O)c3ccccc3C2=O)CC1,-,-,-,-
Cc1ccc(NC(=O)Nc2ccc3c(c2)nc(C)n3C)cc1C,.,.,.,-
COc1ccc(NC(=O)CSc2nc3ccc(OC)cc3[nH]2)cc1,-,-,-,-
Cc1ccccc1CNc1ncnc2cc(Cl)ccc12,-,-,-,-
C#CCOCCOCCOCCNc1nc(N2CCN(C(=O)[C@H](CCCN=C(N)N)n3cc(C(N)[C@@H](C)CC)nn3)CC2)nc(N2CCN(C(=O)[C@H](CCC(=O)O)n3cc([C@@H](N)CCCCN)nn3)CC2)n1 (stereo not given in full),-,-,-,33
CC(=O)N1CCN(C(=O)c2cccc(S(=O)(=O)N3CCN(c4ccccc4)CC3)c2)CC1,-,-,-,-
O=C(CC1S/C(=N/N=C/C=C/c2ccccc2)NC1=O)Nc1ccc(C(=O)O)cc1 (stereo not given),-,-,-,20
CN(c1ccc(OCC(=O)Nc2nc(-c3ccccc3)cs2)cc1)S(=O)(=O)c1ccc(F)cc1,-,-,-,-
O=C(O)[C@H](Cc1c[nH]c2ccccc12)Nc1ncccc1[N+](=O)[O-],-,-,-,-
CC1CCN(C(=O)c2[nH]cnc2C(=O)NCc2ccc(CNC(=O)OC(C)(C)C)cc2)CC1,-,-,-,28
Cc1ccc(-c2cc(C(=O)Nc3cccnc3)[nH]n2)c(O)c1C,-,-,-,-
Cc1ccccc1CS(=O)(=O)CCC(=O)NCCCN1CCN(c2ccccc2F)CC1,-,-,-,33
O=C1C(=C(O)c2ccccc2)C(=O)c2ccccc21,-,13,-,-
O=C(c1nc2nc(-c3ccccc3)cc(C(F)(F)F)n2n1)N1CCOCC1,-,-,-,-
